Laboratory results as given in ChEMBL document CHEMBL4138117, “Pentapeptides for the treatment of small cell lung cancer: Optimisation by Nind-alkyl modification of the tryptophan side chain” (Eur J Med Chem, 2017).
pIC50: −log10 of the molar value. Activity calls are given as the source filed them. The rule behind the calls is not given here. *1 amine or outer side, *2 acyl side, *3 side chain or, on linkers, in order; H or OH if unused. Where a SMILES comes first, the peptide text is derived from it. [ ]: non-standard residue; d: D form. X1 = C=CC(C)(C)n1cc(C[C@@H](N[*:1])C(=O)[*:2])c2ccccc21; dTrp(1-Bu) = CCCCn1cc(C[C@@H](N)C(=O)O)c2ccccc21; dNMeF = CN[C@H](Cc1ccccc1)C(=O)O

What was measured:
[1] = Retention time of the compound in mouse plasma at 400 ug/ml after 3 hrs by RP-HPLC method; type: ADME, cell-free
Method in brief: (§1)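 Peptide added to neat mouse plasma at 400 µg/ml and held at 37 °C. Aliquots taken at 0, 3, 24 and 48 h and analysed by RP-HPLC on a C8 column. Parent and degradation product(s) reported as relative percentage; n = 3.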

[2] = Retention time of the compound in mouse plasma at 400 ug/ml after 24 hrs by RP-HPLC method; type: ADME, cell-free; method in brief: as §1
[3] = test system: DMS-79; assay: Cytotoxicity against human DMS79 cells assessed as decrease in cell viability after 48 hrs by resazurin dye-based assay; type: functional; details: DMS-79, 48 h
Method in brief: (§2)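 H69 and DMS79 suspension cells grown in 10% FBS/RPMI-1640 at 37 °C, 5% CO2. Seeded at 1 x 10^4 cells/well in triplicate and given peptide the same day at 0.1–30 µM final, diluted in 50% FBS/saline. After 48 h, resazurin (0.125 mg/ml in PBS) added for 5 h, then fluorescence read and % viability calculated. Three independent repeats; IC50 taken from dose-response curves.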

[4] = test system: NCI-H69; assay: Cytotoxicity against human H69 cells assessed as decrease in cell viability after 48 hrs by resazurin dye-based assay; type: functional; details: NCI-H69, 48 h; method in brief: as §2
[5] = Retention time of the compound in mouse plasma at 400 ug/ml measured immediately after compound addition by RP-HPLC method; type: ADME, cell-free; method in brief: as §1
[6] = Drug level in mouse plasma treated with (S)-2-((3R,6R,9S,12R)-3,9-dibenzyl-6,12-bis((1-butyl-1H-indol-3-yl)methyl)-4,7,10-trioxo-2,5,8,11-tetraazatridecanamido)-4-methylpentanamide at 400 ug/ml after 48 hrs by mass spectrophotometric method; type: ADME, cell-free
[7] = Drug level in mouse plasma treated with (S)-2-((3R,6R,9S,12R)-3,9-dibenzyl-6,12-bis((1-butyl-1H-indol-3-yl)methyl)-4,7,10-trioxo-2,5,8,11-tetraazatridecanamido)-4-methylpentanamide at 400 ug/ml after 3 to 48 hrs by RP-HPLC method; type: ADME, cell-free; method in brief: as §1
[8] = Drug metabolism in mouse plasma at 400 ug/ml after 48 hrs by mass spectrophotometric method; type: ADME, cell-free
[9] = Retention time of the compound in mouse plasma at 400 ug/ml after 48 hrs by RP-HPLC method; type: ADME, cell-free; method in brief: as §1
[10] = test system: NCI-H69; assay: Induction of apoptosis in human H69 cells assessed as loss of plasma membrane integrity at 6 uM after 48 hrs by acridine orange/ethidium bromide staining-based inverted fluorescence microscopic method; type: functional, cell-based
Method in brief: (§3)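 Cells seeded at 1 x 10^4 cells/well and treated with peptide at 6 µM final in complete medium for 48 h at 37 °C, 5% CO2, with an untreated control. Then 1:1 AO/EB mix (100 µg/ml of each dye in PBS) added and cells viewed by inverted fluorescence microscopy at 10x.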

[11] = test system: DMS-79; assay: Induction of apoptosis in human DMS79 cells assessed as increase in necrotic cells at 6 uM after 48 hrs by acridine orange/ethidium bromide staining-based inverted fluorescence microscopic method; type: functional, cell-based; method in brief: as §3
[12] = test system: NCI-H69; assay: Induction of apoptosis in human H69 cells assessed as increase in late apoptotic cells at 6 uM after 48 hrs by acridine orange/ethidium bromide staining-based inverted fluorescence microscopic method; type: functional, cell-based; method in brief: as §3
[13] = test system: DMS-79; assay: Induction of apoptosis in human DMS79 cells assessed as increase in late apoptotic cells at 6 uM after 48 hrs by acridine orange/ethidium bromide staining-based inverted fluorescence microscopic method; type: functional, cell-based; method in brief: as §3
[14] = Metabolic stability in CD1 mouse liver S9 fraction at 400 ug/ml after 1 to 3 hrs in presence of UDPGA, NADPH, GSH, PAPS by RP-HPLC method; type: ADME, subcellular
Method in brief: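 Male CD-1 mouse liver S9 fraction incubated with peptide as in the plasma study, at 37 °C. Reaction started by adding a 1:1:1:1 cofactor mix made in 200 mM Tris pH 7.4 with 2 mM MgCl2; final levels NADPH 1 mM, UDPGA 0.5 mM, GSH 0.05 mM, PAPS 0.05 mg/ml. Aliquots at 0, 1, 2 and 3 h analysed by RP-HPLC.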

[15] = Drug metabolism in neat mouse plasma at 400 ug/ml by RP-HPLC method; type: ADME, cell-free; details: TDE = time-dependent effect; method in brief: as §1
[16] = test system: DMS-79; assay: Induction of apoptosis in human DMS79 cells assessed as chromatin condensation at 6 uM after 48 hrs by acridine orange/ethidium bromide staining-based inverted fluorescence microscopic method; type: functional, cell-based; method in brief: as §3
[17] = test system: NCI-H69; assay: Induction of apoptosis in human H69 cells assessed as cell shrinkage at 6 uM after 48 hrs by acridine orange/ethidium bromide staining-based inverted fluorescence microscopic method; type: functional; method in brief: as §3
[18] = test system: NCI-H69; assay: Induction of apoptosis in human H69 cells assessed as increase in necrotic cells at 6 uM after 48 hrs by acridine orange/ethidium bromide staining-based inverted fluorescence microscopic method; type: functional, cell-based; method in brief: as §3
[19] = test system: DMS-79; assay: Induction of apoptosis in human DMS79 cells assessed as cell shrinkage at 6 uM after 48 hrs by acridine orange/ethidium bromide staining-based inverted fluorescence microscopic method; type: functional; method in brief: as §3
[20] = test system: NCI-H69; assay: Induction of apoptosis in human H69 cells assessed as chromatin condensation at 6 uM after 48 hrs by acridine orange/ethidium bromide staining-based inverted fluorescence microscopic method; type: functional, cell-based; method in brief: as §3
[21] = test system: DMS-79; assay: Induction of apoptosis in human DMS79 cells assessed as loss of plasma membrane integrity at 6 uM after 48 hrs by acridine orange/ethidium bromide staining-based inverted fluorescence microscopic method; type: functional, cell-based; method in brief: as §3
[22] = Drug metabolism in mouse plasma assessed as formation of (3R,6R,9S,12R,15S)-3,9-dibenzyl-6-((1H-indol-3-yl)methyl)-12-((1-butyl-1H-indol-3-yl)methyl)-15-isobutyl-4,7,10,13-tetraoxo-2,5,8,11,14-pentaazahexadecan-16-oic acid at 400 ug/ml after 3 to 48 hrs by RP-HPLC method
[23] = test system: DMS-79; assay: Induction of apoptosis in human DMS79 cells assessed as late apoptotic cells at 2 uM after 24 hrs by Annexin V/SYTOX Blue staining-based flow cytometric method (reference value: 28.6 +/- 8.2%); type: functional
[24] = test system: DMS-79; assay: Induction of apoptosis in human DMS79 cells assessed as viable cells after 24 hrs by Annexin V/SYTOX Blue staining-based flow cytometric method; type: functional, cell-based
[25] = test system: DMS-79; assay: Induction of apoptosis in human DMS79 cells assessed as necrotic cells at 6 uM after 24 hrs by Annexin V/SYTOX Blue staining-based flow cytometric method (reference value: 3.3 +/- 0.6%); type: functional
[26] = test system: DMS-79; assay: Induction of apoptosis in human DMS79 cells assessed as early apoptotic cells at 2 uM after 24 hrs by Annexin V/SYTOX Blue staining-based flow cytometric method (reference value: 6.4 +/- 0.4%); type: functional
[27] = test system: DMS-79; assay: Induction of apoptosis in human DMS79 cells assessed as viable cells at 2 uM after 24 hrs by Annexin V/SYTOX Blue staining-based flow cytometric method (reference value: 61.7 +/- 9.1%); type: functional; details: DMS-79, 24 h, read-out: Activity
[28] = test system: DMS-79; assay: Induction of apoptosis in human DMS79 cells assessed as necrotic cells at 2 uM after 24 hrs by Annexin V/SYTOX Blue staining-based flow cytometric method (reference value: 3.3 +/- 0.6%); type: functional
[29] = test system: DMS-79; assay: Induction of apoptosis in human DMS79 cells assessed as early apoptotic cells at 6 uM after 24 hrs by Annexin V/SYTOX Blue staining-based flow cytometric method (reference value: 6.4 +/- 0.4%); type: functional
[30] = Drug metabolism in mouse plasma assessed as formation of (3R,6R,9S,12R,15S)-3,9-dibenzyl-6,12-bis((1-butyl-1H-indol-3-yl)methyl)-15-isobutyl-4,7,10,13-tetraoxo-2,5,8,11,14-pentaazahexadecan-16-oic acid at 400 ug/ml after 48 hrs by mass spectrophotometric method; type: ADME, cell-free
[31] = test system: DMS-79; assay: Induction of apoptosis in human DMS79 cells assessed as late apoptotic cells at 6 uM after 24 hrs by Annexin V/SYTOX Blue staining-based flow cytometric method (reference value: 28.6 +/- 8.2%); type: functional
[32] = test system: DMS-79; assay: Induction of apoptosis in human DMS79 cells assessed as viable cells at 6 uM after 24 hrs by Annexin V/SYTOX Blue staining-based flow cytometric method (reference value: 61.7 +/- 9.1%); type: functional; details: DMS-79, 24 h, read-out: Activity
[33] = Metabolic stability in neat mouse plasma assessed as parent compound remaining at 400 ug/ml after 3 hrs by RP-HPLC method; type: ADME, cell-free; details: read-out: Stability; method in brief: as §1
[34] = Metabolic stability in neat mouse plasma assessed as parent compound remaining at 400 ug/ml after 48 hrs by RP-HPLC method; type: ADME, cell-free; details: read-out: Stability; method in brief: as §1

| SMILES | Retention_time [1] | Retention_time [2] | pIC50 [3] | pIC50 [4] | Retention_time [5] | Drug metabolism [8] | Retention_time [9] | Activity [10] | Activity [11] | Activity [12] | Activity [13] | Stability [14] | Drug metabolism [15] | Activity [16] | Activity [17] | Activity [18] | Activity [19] | Activity [20] | Activity [21] | further results |
| --- | --- | --- | --- | --- | --- | --- | --- | --- | --- | --- | --- | --- | --- | --- | --- | --- | --- | --- | --- | --- |
| CCCCn1cc(C[C@@H](NC(=O)[C@H](Cc2ccccc2)NC(=O)[C@@H](Cc2c[nH]c3ccccc23)NC(=O)[C@@H](Cc2ccccc2)NC)C(=O)N[C@@H](CC(C)C)C(=O)O)c2ccccc21 (H-[dNMeF][dW]F[dTrp(1-Bu)]L-OH) | 25.3 min | 25.29 min | < 4.52 | < 4.52 | 25.36 min | Metabolite_Notdetected | 25.27 min | – | – | – | – | – | – | – | – | – | – | – | – | Drug metabolism [6]: Metabolite_Detected; Drug metabolism [7]: Metabolite_Detected |
| CCCCn1cc(C[C@@H](NC(=O)[C@H](Cc2ccccc2)NC(=O)[C@@H](Cc2cn(CCCC)c3ccccc23)NC(=O)[C@@H](Cc2ccccc2)NC)C(=O)N[C@@H](CC(C)C)C(N)=O)c2ccccc21 (H-[dNMeF][dTrp(1-Bu)]F[dTrp(1-Bu)]L-NH2) | 27.93 min | 27.94 min | – | – | 27.53 min | Metabolite_Notdetected | 27.94 min | Active | Active | Active | Active | Stable | Tde | Active | Active | Active | Active | Active | Active | – |
| CN[C@H](Cc1ccccc1)C(=O)N[C@H](Cc1c[nH]c2ccccc12)C(=O)N[C@@H](Cc1ccccc1)C(=O)N[C@H](Cc1c[nH]c2ccccc12)C(=O)N[C@@H](CC(C)C)C(N)=O (H-[dNMeF][dW]F[dW]L-NH2) | – | – | 4.64 | 4.51 | – | – | – | – | – | – | – | – | – | – | – | – | – | – | – | – |
| CCCCn1cc(C[C@@H](NC(=O)[C@H](Cc2ccccc2)NC(=O)[C@@H](Cc2c[nH]c3ccccc23)NC(=O)[C@@H](Cc2ccccc2)NC)C(=O)N[C@@H](CC(C)C)C(N)=O)c2ccccc21 (H-[dNMeF][dW]F[dTrp(1-Bu)]L-NH2) | 25.29 min | 25.26 min | – | – | 25 min | – | 25.23 min | Active | Active | Active | Active | Stable | Tde | Active | Active | Active | Active | Active | Active | Drug metabolism [22]: Metabolite_Detected; Activity [23]: 36.4%; Activity [24]: Dose-dependent effect; Activity [25]: 1.6%; Activity [26]: 8%; viability at 2 µM [27]: 53.3%; Activity [28]: 2.3%; Activity [29]: 1.9%; Drug metabolism [30]: Metabolite_Detected; Activity [31]: 95.5%; viability at 6 µM [32]: 1% |
| C=CC(C)(C)n1cc(C[C@@H](NC(=O)[C@H](Cc2ccccc2)NC(=O)[C@@H](Cc2c[nH]c3ccccc23)NC(=O)[C@@H](Cc2ccccc2)NC)C(=O)N[C@@H](CC(C)C)C(N)=O)c2ccccc21 (H-[dNMeF][dW]F[X1]L-NH2) | 24.89 min | 24.86 min | 5.36 | 5.55 | 24.62 min | Metabolite_Detected | 24.86 min | – | – | – | – | – | Tde | – | – | – | – | – | – | remaining at 3 h, 400 ug/ml [33]: 87.8%; remaining at 48 h, 400 ug/ml [34]: 35.9% |
